Screens: PubChem BioAssay, several laboratories
RGS4 inh: RGS4 inhibitors, primary screen, cell-based, HEK293 M3R inducible RGS4, calcium flux; Regulator of G-protein signaling 4 (Homo sapiens), P49798; Fluo-4 calcium flux; active compounds read high; triggered by carbachol at its EC20; B-score at 10 µM; 310,000 tested, 0.45% active; AID 463165, 2010;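 active = B-score, a plate-corrected calcium signal, over three deviations above library mean, with baseline fluorescence within five deviations of library mean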;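 note: RGS4 expression induced by doxycycline in cells with stable M3 receptor; B-score is computed from the integrated fluorescence ratio over baseline after carbachol; higher B-score means a larger calcium signal and so more RGS4 inhibition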
Target sequence (P49798 whole entry, looked up): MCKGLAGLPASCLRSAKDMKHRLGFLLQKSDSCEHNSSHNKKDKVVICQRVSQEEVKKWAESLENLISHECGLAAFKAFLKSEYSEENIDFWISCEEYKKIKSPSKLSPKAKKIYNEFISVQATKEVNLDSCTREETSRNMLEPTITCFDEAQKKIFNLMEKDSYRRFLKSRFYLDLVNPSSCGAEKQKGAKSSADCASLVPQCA
MrgX1 ag: agonists of human MrgX1 receptor, primary screen, HEK293 cells, Fluo-4 calcium flux | B-score at 10 µM | Fluo-4 calcium fluorescence, agonist mode; active compounds read high | 310,000 tested, 0.44% active;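 active = calcium response B-score plate-corrected fluorescence ratio at least 3 library SD, with starting fluorescence B-score inside 5 SD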
Target sequence (Q96LB2 whole entry, looked up): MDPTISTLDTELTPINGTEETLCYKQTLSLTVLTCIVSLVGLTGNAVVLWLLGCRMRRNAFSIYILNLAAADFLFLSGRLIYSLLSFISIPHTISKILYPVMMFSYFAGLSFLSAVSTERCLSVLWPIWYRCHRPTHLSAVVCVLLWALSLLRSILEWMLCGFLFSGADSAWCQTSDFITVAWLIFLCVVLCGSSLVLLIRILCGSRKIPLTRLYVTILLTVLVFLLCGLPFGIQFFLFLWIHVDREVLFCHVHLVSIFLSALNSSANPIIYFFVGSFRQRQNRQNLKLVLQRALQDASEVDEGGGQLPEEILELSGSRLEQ
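Assay system: MrgX1-expressing HEK293 cells / Amount: fifteen thousand cells per well / Doses: test compound in the initial addition of three / Timing: cells plated overnight, dye loaded 0.5 h 37 °C, 0.5 h room temperature / Technique: kinetic calcium dye fluorescence, Fluo-4 NW / Control set: positive and negative controls per plate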
MrgX1 allo act: positive allosteric modulators of MrgX1, primary screen, HEK293 cells, Fluo-4 calcium flux; AID 588675, 2011; Mas-related G-protein coupled receptor member X1 (Homo sapiens), Q96LB2; 310,000 tested, 0.63% active; FDSS; active compounds read high; B-score at 10 µM;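 active = plate-corrected calcium response at least 3 library SD above typical, normal starting fluorescence, not activating the receptor alone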;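 note: compound read alongside a low EC10 to EC30 dose of BAM8-22 agonist; peak minus trough fluorescence over baseline measured at the second addition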
KCC2 mod: KCC2 cotransporter modulators, thallium flux, primary screen, cell-based, HEK293 KCC2, FluoZin-2 fluorescence, MLSMR | Solute carrier family 12 member 5 (Homo sapiens), Q9H2X9 | KCC2 cells, thallium flux FluoZin-2 fluorescence | B-score of Tl+ flux slope (higher = more flux/activation; lower = inhibition) at 10 µM | 190,000 tested, 2.2% active | AID 1456, 2008;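 active = thallium flux slope and its plate-corrected score both differing from the plate sample mean at a set confidence after two filtering rounds, in either direction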;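 note: slope of fluorescence scaled to starting intensity during 10 to 20 s after thallium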
MrgX1 antag: antagonists of human MrgX1 receptor, primary screen, HEK293 cells, Fluo-4 calcium flux. Mas-related G-protein coupled receptor member X1 (Homo sapiens), Q96LB2. BAM8-22 antagonism; active compounds read low. B-score at 10 µM. 310,000 tested, 1.3% active;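 active = calcium-response B-score plate-corrected more than 3 library SD below zero, starting fluorescence within 5 deviations, no agonist response on first addition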;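 note: peak minus trough fluorescence over baseline after final BAM8-22 challenge near maximal dose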
RGS4 act: RGS4 potentiators or activators, primary screen, cell-based, HEK293 M3R inducible RGS4, calcium flux. AID 463111, 2010. carbachol calcium flux Fluo4; active compounds read low. 310,000 tested, 0.92% active. B-score at 10 µM;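 active = B-score of the integrated calcium signal more than 4 SD below the library mean, with starting fluorescence not abnormally high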;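 note: negative B-score means reduced calcium response which marks RGS4 activation or potentiation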
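Material: Inducible-RGS4 HEK293 cells carrying M3 receptor; also added: carbachol at ECmax as muscarinic agonist stimulus; incubation: compound preincubation 20 min at room temperature before agonist; signal: Fluo4-AM (2 µM) calcium-flux fluorescence, kinetic read; measure: integrated calcium ratio converted to B score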
KCC2 sec1: KCC2 modulators in sodium-free buffer, confirmation, cell-based, HEK293 KCC2, thallium flux, secondary assay; 3,700 tested, 15% active; normalised thallium flux (F/F0 slope) at 10 µM; AID 1713, 2009; shares compounds with KCC2 mod; FluoZin2 fluorescence; active compounds read high;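 active = thallium flux slope above the same plate's solvent-only control mean plus 3 SD; inconclusive = the two replicate wells disagree; inactive = no significant difference from solvent-only control wells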
KCC2 bumet counter: thallium flux persisting under bumetanide in KCC2 cells, confirmation, counter-screen for KCC2 modulator project, cell-based, HEK293 KCC2, FluoZin2, secondary assay 3 | HEK293-KCC2 + bumetanide/ouabain; active compounds read high | shares compounds with KCC2 mod | 3,700 tested, 49% active | AID 1714, 2009 | normalized thallium flux at 10 µM;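 active = thallium entry rate above the same plate's blocked-transporter control wells by more than 3 SD; inconclusive = the two repeat wells disagree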;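 note: raw slope of fluorescence over initial fluorescence between 10 and 20 s after thallium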
KCC2 sec2: KCC2 modulators without ouabain present, confirmation, cell-based, HEK293 KCC2, thallium flux, FluoZin2, secondary assay 2 | shares compounds with KCC2 mod | thallium flux FluoZin2 fluorescence; actives lie on both sides; F/F0 rise rate, 10–20 s post-thallium | normalized thallium flux at 10 µM | 3,700 tested, 23% active | AID 1715, 2009;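 active = thallium flux slope more than 3 SD above or below the plate's solvent-only control mean, mostly below; inconclusive = the two repeat wells disagreed; inactive = no significant shift from solvent-only controls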
HEK293 Tl flux: thallium flux modulation in parental HEK cells, confirmation, counter-screen for KCC2 modulator project, cell-based, counterscreen 1 | thallium flux rate (normalised fluorescence) at 10 µM | shares compounds with KCC2 mod | AID 1716, 2009 | HEK293 parental cells, thallium flux FluoZin2, ouabain; baseline-ratio fluorescence slope, 10–20 s after thallium | 3,700 tested, 46% active;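 active = thallium flux rate significantly above the same plate's solvent-only control wells, beyond their mean plus 3 SD; inconclusive = the two replicate wells gave conflicting results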
KCC2 ouabain: KCC2 inhibitors and activators, ouabain retest, confirmation, HEK-KCC2 cells; shares compounds with KCC2 mod; HEK293-KCC2, thallium flux FluoZin2 fluorescence; bidirectional: low = inhibitor, high = activator; raw Tl+ flux slope (below DMSO = inhibition, above = activation) at 10 µM; 3,700 tested, 48% active;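 active = thallium flux slope beyond 3 SD from same-plate DMSO control mean in most replicates, usually higher, sometimes lower; inconclusive = repeat tests gave conflicting results; inactive = no significant difference from controls in most replicates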;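 note: slope of initial-normalized fluorescence between seconds 10 and 20 after thallium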
HEK293 Tl flux2: native HEK Tl+ uptake effects, second counter-screen – HEK cells, counterscreen 2, counter-screen for KCC2 modulator project, confirmation | 3,700 tested, 33% active | thallium flux slope at 10 µM | shares compounds with KCC2 mod | HEK293 parental, thallium flux FluoZin-2 fluorescence slope | AID 1718, 2009;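 active = thallium flux slope above the same plate's solvent-control mean plus 3 SD in both duplicate wells; inconclusive = duplicate wells that disagreed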;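 note: run without ouabain in cells lacking the KCC2 cotransporter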
A number is an active result; n = inactive; u = inconclusive; x = no result shown. Shown are actives, neighbours in structure and some others; about 4.7% of the full set was active somewhere.

SMILES | RGS4 inh | MrgX1 ag | MrgX1 allo act | KCC2 mod | MrgX1 antag | RGS4 act | KCC2 sec1 | KCC2 bumet counter | KCC2 sec2 | HEK293 Tl flux | KCC2 ouabain | HEK293 Tl flux2
COc1ccc(N(CC(=O)Nc2cccc(C)c2C)S(=O)(=O)c2c(C)n[nH]c2C)cc1 | n | n | n | x | n | n | n | n | 0.024 | n | n | n
Nc1nc(CN2CCN(Cc3ccc4c(c3)OCO4)CC2)nc(Nc2ccccc2)n1 | n | n | n | n | n | n | x | x | x | x | x | x
CCC(CC)C(=O)Nc1cc(=O)n(C)c(=O)n1C | n | n | n | 4.1 | n | n | n | n | n | n | n | n
COc1cccc(CCc2nnc(CCC(=O)NC(C)Cc3cccs3)o2)c1 (configuration not stated) | n | n | n | n | n | n | x | x | x | x | x | x
COC(=O)c1cccc(C23CC4(C2)[C@H](CN(Cc2cccnc2)[C@@H]4c2ccccc2)C3c2ccc(C(F)(F)F)cc2)c1 (some centres not stated) | n | n | n | -3.2 | n | n | u | 0.0085 | n | n | n | n
Cc1nn(-c2ccccc2)c(C)c1/C=N/NC(=O)c1cc(C2CC2)[nH]n1 | n | n | n | x | n | n | n | n | n | n | 0.015 | n
Clc1ccc(OCc2cn3ccccc3n2)c2ncccc12 | n | n | n | -3.7 | n | n | n | n | n | n | n | n
COc1ccc(/C(C)=N/NC(=O)CNC(=O)c2ccncc2)c(OC)c1 | n | n | n | x | n | n | x | x | x | x | x | x
CCOC(=O)C1CCN(C(=O)c2ccc(OC3CCN(C(=O)COC)CC3)cc2)CC1 | n | x | x | x | x | n | x | x | x | x | x | x
COc1ccc(C(=O)Nc2nncs2)cc1S(=O)(=O)N1CC(c2ccccc2)CC1=O (configuration not stated) | n | n | n | x | n | n | n | n | n | n | u | n
Cc1nc2ccc(NC(=O)c3cccs3)cc2s1 | n | n | n | x | n | n | x | x | x | x | x | x
CCC(=O)Nc1ccc(S(=O)(=O)N2CCc3ccccc32)cc1 | n | n | n | x | n | n | x | x | x | x | x | x
Cc1[nH]n(C(N)=S)c(=O)c1N=Nc1ccccc1C(F)(F)F | n | n | n | x | n | n | x | x | x | x | x | x
COc1cc(/C=C(\NC(=O)c2ccccc2)C(=O)NC(C(=O)O)c2ccccc2)cc(OC)c1OC (configuration not stated) | n | n | n | x | n | n | x | x | x | x | x | x
CCCCCCCCCC(=O)NNC(=O)c1c(O)c2ccccc2n(CCC)c1=O | n | n | n | 3.9 | n | n | n | 0.0099 | n | 0.0092 | n | n
CC(C)c1cccc(O)c(=O)c1 | n | n | n | 9.1 | n | n | n | 0.016 | n | 0.013 | 0.026 | u
Cn1c(CSc2nc3ccccc3s2)nnc1SCC(=O)NCc1ccccn1 | n | n | n | -4 | n | n | n | n | n | n | u | n
Cc1ccc(Nc2nnc(C)c3ccccc23)c(C)c1 | n | n | n | x | n | n | x | x | x | x | x | x
C/C(=N\NC(=O)c1cccc(O)c1)c1ccc(NC(=O)Cc2ccccc2)cc1 | n | n | n | x | n | n | x | x | x | x | x | x
C=CCn1c(O)c(N=NC(=S)Nc2ccccc2F)c2ccccc21 | n | n | n | 107 | n | n | 0.036 | 0.14 | 0.05 | u | 0.089 | 0.028
COc1cccc(NC(=O)C2C3C=CC4(O3)C2C(=O)N(CCCN2CCCCC2)C4C(=O)NC2CCCCC2)c1 (configuration not stated) | n | n | n | x | n | n | x | x | x | x | x | x
CCOC(=O)c1cnc(-n2nc(C)cc2C)nc1NNc1ncc(-c2ccccc2)cn1 | n | n | n | 8.53 | n | n | n | 0.0243 | n | 0.0173 | 0.0269 | 0.0207
Cc1ccc(N(C(=O)Cc2c[nH]c3ccccc23)C(C(=O)NC2CCCCC2)c2ccco2)cc1 (configuration not stated) | n | n | n | x | n | n | x | x | x | x | x | x
O=C(NC(=S)Nc1ccccc1N1CCCC1)c1cccs1 | n | n | n | 79 | n | n | 0.029 | 0.14 | u | u | 0.087 | 0.037
CCc1ccccc1Nc1nc(N)nc(COC(=O)c2cccn2C)n1 | n | n | n | -5.6 | n | n | n | n | n | n | n | n
SMILES | RGS4 inh | MrgX1 ag | MrgX1 allo act | KCC2 mod | MrgX1 antag | RGS4 act | KCC2 sec1 | KCC2 bumet counter | KCC2 sec2 | HEK293 Tl flux | KCC2 ouabain | HEK293 Tl flux2
C=C1c2cc3c(cc2NC(=S)N1Cc1ccccc1)OCO3 | n | n | n | 53 | n | n | 0.016 | 0.099 | n | 0.035 | 0.047 | 0.016
CSCC[C@H](NC(=O)OC(C)(C)C)C(=O)N/N=C/c1cccc2nccnc12 | n | n | n | n | n | n | x | x | x | x | x | x
O=C(CSc1ncnc2c1oc1ccccc12)N1CCCc2ccccc21 | n | n | n | x | n | n | n | n | n | n | 0.0163 | n
COc1ccc(CN(C(=O)c2cc(=O)c3ccccc3o2)C2CCS(=O)(=O)C2)cc1 (configuration not stated) | n | n | n | x | n | n | x | x | x | x | x | x
Oc1ccccc1N=N/C(=N/Nc1ccccc1O)c1ccccc1 | n | n | n | x | n | n | x | x | x | x | x | x
Cc1ccc(Nc2nc3ccccc3c(=O)s2)cc1C | n | n | n | 17 | n | n | n | 0.031 | 0.043 | 0.026 | 0.039 | 0.028
CC(C)c1onc(C(=O)NCCc2ccccc2)c1[N+](=O)[O-] | n | n | n | -5.2 | n | n | n | n | 0.025 | n | u | n
C=CCn1c(Cc2cccs2)nnc1SC/C=C/c1ccccc1 | n | n | n | -3.99 | n | n | n | u | u | 0.0053 | 0.014 | 0.00848
